Assay results reported in PMC10357458 (ACS Omega, 2023).

System: CAIX-positive SK-RC-52 cells
Assay: Cellular binding, flow cytometry and confocal microscopy on CAIX-positive cells
Assay type: cell-based, human
Details: fluorescent derivatives, 100 nM, 30 min
How it was run: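 SK-RC-52 human renal carcinoma cells were grown in RPMI with 10% FCS and 1% antibiotic-antimycotic at 37 °C, 5% CO₂, and split 1:6 with 0.05% trypsin-EDTA. For confocal imaging, cells were seeded at 10^4 per chamber well in RPMI with 10% FBS and 10 mM HEPES, then grown overnight. Fluorescein-labelled test compounds were imaged with DAPI-stained nuclei. Acetazolamide-fluorescein was the positive control and untargeted fluorescein the negative control.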

CC(=O)Nc1nnc(S(N)(=O)=O)s1 [AAZ, acetazolamide]
binding to CAIX on the surface of SK-RC-52 cells: accumulated on the surface
